In brackets after ≈: the same amount, converted by molar mass.
What was measured:
Format in all cases: functional
[1] = test system: Candida albicans; assay: Antifungal activity against Candida albicans MY1055 after 48 hrs in presence of 10% bovine serum albumin; conditions: MY1055, 48 h
Summary of the method: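 Microtiter broth dilution MIC in Synthetic Complete medium with 10% bovine serum albumin added. Log-phase inoculum set by A600 to an absorbance of 0.0014. Titration started at 256 µg/mL. Cells grown 48 h and endpoints read visually.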

[2] = test system: Candida albicans; assay: Antifungal activity against Candida albicans MY1055 after 48 hrs; conditions: MY1055, 48 h
Summary of the method: (§1)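 Broth microdilution MIC in microtiter format. Organisms grown in Synthetic Complete defined medium. Log-phase cells adjusted by A600 to an initial inoculum absorbance of 0.0014. […] Growth inhibition scored at 24 and 48 h, with visual endpoints.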

[3] = test system: Aspergillus fumigatus; assay: Antifungal activity against Aspergillus fumigatus MF5668 after 48 hrs; summary of the method: as §1
[4] = test system: Cryptococcus neoformans; assay: Antifungal activity against Cryptococcus neoformans MY2062 after 48 hrs; summary of the method: as §1
[5] = test system: Saccharomyces cerevisiae; assay: Antifungal activity against Saccharomyces cerevisiae MY2214 after 48 hrs; summary of the method: as §1

| SMILES | MIC [1] [µg/mL] | MIC [2] [µg/mL] | MIC [3] [µg/mL] | MIC [4] [µg/mL] | MIC [5] [µg/mL] |
| --- | --- | --- | --- | --- | --- |
| C[C@@H]1[C@H](O)[C@@H](C)/C=C/C=C/C=C/C=C/C=C/C=C/C=C/[C@H](O[C@@H]2O[C@H](C)[C@@H](O)[C@H](N)[C@@H]2O)C[C@@H]2O[C@](O)(C[C@@H](O)C[C@@H](O)[C@H](O)CC[C@@H](O)C[C@@H](O)CC(=O)O[C@H]1C)C[C@H](O)[C@H]2C(=O)O [AMPHOTERICIN B] | 0.25 | 0.5 (≈ 0.541 µM) | 1 (≈ 1.08 µM) | 0.25 (≈ 0.271 µM) | 0.25 (≈ 0.271 µM) |
| CC(=O)O[C@@H]1C[C@]2(CO)[C@H]3CCC4=C5C(=O)CC6[C@H](C)CO[C@@H](O)C56CC[C@@]4(C)[C@]3(C)CC[C@H]2C(C)(C)[C@H]1O[C@@H]1O[C@H](CO)[C@@H](O)[C@H](O)[C@H]1O (stereo not given in full) [HYALODENDROSIDE A] | 128 | 128 (≈ 181 µM) | > 256 | > 256 | 128 (≈ 181 µM) |
| CC(=O)O[C@@H]1C[C@]2(CO)[C@H]3CCC4=C5C(=O)C[C@@H](C(C)C)[C@@]5(C)CC[C@@]4(C)[C@]3(C)CC[C@H]2C(C)(C)[C@H]1O[C@@H]1O[C@H](CO)[C@@H](O)[C@H](O)[C@H]1O [HYALODENDROSIDE B] | 128 | 16 (≈ 23.6 µM) | 64 (≈ 94.6 µM) | 4 (≈ 5.91 µM) | 32 (≈ 47.3 µM) |
